Experimental data from ChEMBL document CHEMBL3414486, “Synthesis of heterocycle-modified betulinic acid derivatives as antitumor agents” (Eur J Med Chem, 2015).
Active and inactive are the calls of the source. No cut-off for these calls is given here.

Experiments:
HT-29 [1] = assay: Cytotoxicity against human HT-29 cells assessed as growth inhibition after 96 hrs by SRB assay; assay type: functional, cell-based; settings: HT-29, 96 h
Summary of the method: (§1)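 SRB viability assay. Cells are seeded for 24 h, then exposed for 96 h to a concentration series from 20 mM DMSO stocks, with a DMSO control. Cells are fixed in 50% TCA (2 h, 4 °C), stained with 0.4% SRB for 10 min and washed with 1% acetic acid. Bound dye is dissolved in 10 mM Tris base and read at 515 nm. IC50 is averaged from at least 3 independent experiments. SI is IC50 in HAF divided by IC50 in the cancer line.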

[2] = Cytotoxicity against human MCF7/ADR cells assessed as growth inhibition after 96 hrs by SRB assay; assay type: functional, cell-based; settings: NCI/ADR-RES; summary of the method: as §1
[3] = Selectivity index, ratio of IC50 for HAF to IC50 for human MDA-MB-231 cells; summary of the method: as §1
[4] = Cytotoxicity against human PC3 cells assessed as growth inhibition after 96 hrs by SRB assay; assay type: functional, cell-based; settings: PC-3, 96 h; summary of the method: as §1
T47D [5] = assay: Selectivity index, ratio of IC50 for HAF to IC50 for human T47D cells; summary of the method: as §1
NCI/ADR-RES [6] = assay: Selectivity index, ratio of IC50 for HAF to IC50 for human MCF7/ADR cells; summary of the method: as §1
NCI/ADR-RES [7] = assay: Induction of apoptosis in human MCF7/ADR cells assessed as early apoptotic cells at 20 uM after 24 hrs by annexin V-FITC/propidium iodide staining-based flow cytometric analysis (reference value: 0.67%); assay type: functional
PC-3 = assay: Selectivity index, ratio of IC50 for HAF to IC50 for human PC3 cells; summary of the method: as §1
MDA-MB-231 [8] = assay: Cytotoxicity against human MDA-MB-231 cells assessed as growth inhibition after 96 hrs by SRB assay; assay type: functional, cell-based; settings: MDA-MB-231, 96 h; summary of the method: as §1
4T1 [9] = assay: Cytotoxicity against mouse 4T1 cells assessed as growth inhibition after 96 hrs by SRB assay; assay type: functional, cell-based; settings: 4T1, 96 h; summary of the method: as §1
DU-145 [10] = assay: Selectivity index, ratio of IC50 for HAF to IC50 for human DU145 cells; summary of the method: as §1
MCF7 [11] = assay: Induction of apoptosis in human MCF7 cells assessed as early apoptotic cells at 20 uM after 24 hrs by annexin V-FITC/propidium iodide staining-based flow cytometric analysis (reference value: 0.74%); assay type: functional
[12] = Cytotoxicity against human HCT116 cells assessed as growth inhibition after 96 hrs by SRB assay; assay type: functional, cell-based; settings: HCT-116, 96 h; summary of the method: as §1
MCF7 [13] = assay: Cytotoxicity against human MCF7 cells assessed as growth inhibition after 96 hrs by SRB assay; assay type: functional, cell-based; settings: MCF7, 96 h; summary of the method: as §1
[14] = Cytotoxicity against HAF assessed as growth inhibition after 96 hrs by SRB assay; settings: Homo sapiens; summary of the method: as §1
MDA-MB-231 [15] = assay: Induction of apoptosis in human MDA-MB-231 cells assessed as late apoptotic cells at 5 uM after 24 hrs by annexin V-FITC/propidium iodide staining-based flow cytometric analysis (reference value: 2.4%); assay type: functional
HCT-116 = assay: Selectivity index, ratio of IC50 for HAF to IC50 for human HCT116 cells; summary of the method: as §1
MDA-MB-231 [16] = assay: Antimetastatic activity against human MDA-MB-231 cells at 2.5 to 10 uM after 12 hrs by transwell assay; assay type: functional, cell-based
NCI/ADR-RES [17] = assay: Induction of apoptosis in human MCF7/ADR cells assessed as late apoptotic cells at 20 uM after 24 hrs by annexin V-FITC/propidium iodide staining-based flow cytometric analysis (reference value: 1.48%); assay type: functional
DU-145 [18] = assay: Cytotoxicity against human DU145 cells assessed as growth inhibition after 96 hrs by SRB assay; assay type: functional, cell-based; settings: DU-145, 96 h; summary of the method: as §1
4T1 [19] = assay: Selectivity index, ratio of IC50 for HAF to IC50 for mouse 4T1 cells; summary of the method: as §1
MCF7 [20] = assay: Induction of apoptosis in human MCF7 cells assessed as late apoptotic cells at 20 uM after 24 hrs by annexin V-FITC/propidium iodide staining-based flow cytometric analysis (reference value: 0.84%); assay type: functional
MDA-MB-231 [21] = assay: Induction of apoptosis in human MDA-MB-231 cells assessed as early apoptotic cells at 5 uM after 24 hrs by annexin V-FITC/propidium iodide staining-based flow cytometric analysis (reference value: 0.59%); assay type: functional
T47D [22] = assay: Cytotoxicity against human T47D cells assessed as growth inhibition after 96 hrs by SRB assay; assay type: functional, cell-based; summary of the method: as §1
HT-29 [23] = assay: Selectivity index, ratio of IC50 for HAF to IC50 for human HT-29 cells; summary of the method: as §1
MCF7 [24] = assay: Selectivity index, ratio of IC50 for HAF to IC50 for human MCF7 cells; summary of the method: as §1
MDA-MB-231 [25] = assay: Induction of apoptosis in human MDA-MB-231 cells assessed as late apoptotic cells at 80 uM after 24 hrs by annexin V-FITC/propidium iodide staining-based flow cytometric analysis (reference value: 2.4%)
MCF7 [26] = assay: Induction of apoptosis in human MCF7 cells assessed as late apoptotic cells at 80 uM after 24 hrs by annexin V-FITC/propidium iodide staining-based flow cytometric analysis (reference value: 0.84%); assay type: functional
NCI/ADR-RES [27] = assay: Induction of apoptosis in human MCF7/ADR cells assessed as early apoptotic cells at 80 uM after 24 hrs by annexin V-FITC/propidium iodide staining-based flow cytometric analysis (reference value: 0.67%); assay type: functional
NCI/ADR-RES [28] = assay: Induction of apoptosis in human MCF7/ADR cells assessed as late apoptotic cells at 80 uM after 24 hrs by annexin V-FITC/propidium iodide staining-based flow cytometric analysis (reference value: 1.48%); assay type: functional
MDA-MB-231 [29] = assay: Induction of apoptosis in human MDA-MB-231 cells assessed as early apoptotic cells at 80 uM after 24 hrs by annexin V-FITC/propidium iodide staining-based flow cytometric analysis (reference value: 0.59%)
MDA-MB-231 [30] = assay: Antimetastatic activity against human MDA-MB-231 cells at 10 to 50 uM after 12 hrs by transwell assay relative to control; assay type: functional, cell-based
Summary of the method: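 Transwell migration: 8 × 10^4 MDA-MB-231 cells in serum-free medium in the upper chamber, with 10% FBS medium below. Compound added to both chambers, then 12 h migration. Non-migrated cells swabbed off. Migrated cells fixed in 4% paraformaldehyde for 30 min, stained with 0.1% crystal violet for 5 min, and counted in 5 random fields. Inhibition normalized to untreated control migration.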

MCF7 [31] = assay: Induction of apoptosis in human MCF7 cells assessed as early apoptotic cells at 80 uM after 24 hrs by annexin V-FITC/propidium iodide staining-based flow cytometric analysis (reference value: 0.74%); assay type: functional
MCF7 [32] = assay: Induction of apoptosis in human MCF7 cells assessed as early apoptotic cells at 1 uM after 24 hrs by annexin V-FITC/propidium iodide staining-based flow cytometric analysis (reference value: 0.74%); assay type: functional
NCI/ADR-RES [33] = assay: Induction of apoptosis in human MCF7/ADR cells assessed as early apoptotic cells at 1 uM after 24 hrs by annexin V-FITC/propidium iodide staining-based flow cytometric analysis (reference value: 0.67%); assay type: functional
MCF7 [34] = assay: Induction of apoptosis in human MCF7 cells assessed as late apoptotic cells at 1 uM after 24 hrs by annexin V-FITC/propidium iodide staining-based flow cytometric analysis (reference value: 0.84%); assay type: functional
NCI/ADR-RES [35] = assay: Induction of apoptosis in human MCF7/ADR cells assessed as late apoptotic cells at 1 uM after 24 hrs by annexin V-FITC/propidium iodide staining-based flow cytometric analysis (reference value: 1.48%); assay type: functional

| Compound | IC50 (HT-29 [1]) | IC50 [2] | Ratio IC50 [3] | IC50 [4] | Ratio IC50 (T47D [5]) | Ratio IC50 (NCI/ADR-RES [6]) | Ratio IC50 (PC-3) | IC50 (MDA-MB-231 [8]) | IC50 (4T1 [9]) | Ratio IC50 (DU-145 [10]) | IC50 [12] | IC50 (MCF7 [13]) | IC50 [14] | Ratio IC50 (HCT-116) | IC50 (DU-145 [18]) | Ratio IC50 (4T1 [19]) | IC50 (T47D [22]) | Ratio IC50 (HT-29 [23]) | Ratio IC50 (MCF7 [24]) | other results |
| --- | --- | --- | --- | --- | --- | --- | --- | --- | --- | --- | --- | --- | --- | --- | --- | --- | --- | --- | --- | --- |
| C=C(C)[C@@H]1CC[C@]2(C(=O)O)CC[C@]3(C)[C@H](CC[C@@H]4[C@@]5(C)CC[C@H](NC(=O)C6CCNCC6)C(C)(C)[C@@H]5CC[C@]43C)[C@@H]12 | 970 nM | 330 nM | 4.4 | 1110 nM | 3.2 | 13.5 | 4 | 1010 nM | 1770 nM | 1.8 | 1110 nM | 540 nM | 4450 nM | 4 | 2450 nM | 2.5 | 1400 nM | 4.6 | 8.2 | Activity (NCI/ADR-RES [7]): 12.81%; Activity (MCF7 [11]): 16.17%; Activity (MDA-MB-231 [15]): 25.87%; Activity (MDA-MB-231 [16]): Active; Activity (NCI/ADR-RES [17]): 6.35%; Activity (MCF7 [20]): 4.15%; Activity (MDA-MB-231 [21]): 5.56% |
| C=C(C)[C@@H]1CC[C@]2(C(=O)O)CC[C@]3(C)[C@H](CC[C@@H]4[C@@]5(C)CC[C@H](O)C(C)(C)[C@@H]5CC[C@]43C)[C@@H]12 [BETULINIC ACID] | 17300 nM | 38500 nM | 1 | 27500 nM | 2.2 | 0.9 | 1.3 | 34600 nM | 14000 nM | 0.9 | 22100 nM | 22600 nM | 34500 nM | 1.6 | 36200 nM | 2.5 | 15600 nM | 2 | 1.5 | Activity (MDA-MB-231 [25]): 27.58%; Activity (MCF7 [26]): 1.3%; Activity (NCI/ADR-RES [27]): 4.6%; Activity (NCI/ADR-RES [28]): 2.64%; Activity (MDA-MB-231 [29]): 1.94%; Activity (MDA-MB-231 [30]): Active; Activity (MCF7 [31]): 16.58% |
| C=C(C)[C@@H]1CC[C@]2(C(=O)O)CC[C@]3(C)[C@H](CC[C@@H]4[C@@]5(C)CC[C@H](NC(=O)C6CCCNC6)C(C)(C)[C@@H]5CC[C@]43C)[C@@H]12 (stereo partly specified) | 1190 nM | 390 nM | 1.6 | 1300 nM | 1.4 | 8.2 | 2.4 | 1940 nM | 2180 nM | 1 | 1280 nM | 940 nM | 3180 nM | 2.5 | 3160 nM | 1.5 | 2240 nM | 2.7 | 3.4 | – |
| CC(=O)O[C@@]12CO[C@@H]1C[C@H](O)[C@@]1(C)C(=O)[C@H](O)C3=C(C)[C@@H](OC(=O)[C@H](O)[C@@H](NC(=O)OC(C)(C)C)c4ccccc4)C[C@@](O)([C@@H](OC(=O)c4ccccc4)[C@H]21)C3(C)C.O.O.O [DOCETAXEL] | – | 5180 nM | – | – | – | – | – | – | – | – | – | 5 nM | – | – | – | – | – | – | – | Activity (MCF7 [32]): 5.61%; Activity (NCI/ADR-RES [33]): 1.38%; Activity (MCF7 [34]): 10.63%; Activity (NCI/ADR-RES [35]): 1.58% |
| C=C(C)[C@@H]1CC[C@]2(C(=O)O)CC[C@]3(C)[C@H](CC[C@@H]4[C@@]5(C)CC[C@H](OC(=O)C6CCNCC6)C(C)(C)[C@@H]5CC[C@]43C)[C@@H]12 | 1320 nM | 590 nM | 3.6 | 2180 nM | 1.9 | 9.7 | 2.6 | 1600 nM | 3740 nM | 2.1 | 1400 nM | 2410 nM | 5700 nM | 4.1 | 2690 nM | 1.5 | 3050 nM | 4.3 | 2.4 | – |
